Legend:
[1] = Inhibition of RTK/PI3K/AKT/mTOR signaling in human U87 cells assessed as down regulation of LAMA2 gene expression at cytotoxic IC50 measured after 48 hrs relative to control; assay type: cell-based; conditions: U-87MG ATCC
In short: (§1)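 U87 cells grown in MEM with 10% FBS at 37°C, 5% CO2. Cells exposed to IC50 of test compound for 48 hrs, alongside untreated and cisplatin controls, each condition in triplicate. RNA isolated and profiled; differential expression called with DESeq2 (q-value < 0.05, fold change > 1.5), fold change versus untreated.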

[2] = tested on: U-87 MG; experiment: Induction of DNA damage in human U87 cells assessed as change in TRIAP1 gene expression at cytotoxic IC50 measured after 48 hrs […] relative to control; assay type: functional, U-87MG ATCC; in short: as §1
[3] = tested on: U-87 MG; experiment: Induction of DNA damage in human U87 cells assessed as change in PIDD1 gene expression at cytotoxic IC50 measured after 48 hrs […] relative to control; assay type: functional, U-87MG ATCC
In short: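 U87 expression profiling. Cells incubated 48hrs at 37°C, 5% CO₂ with the IC₅₀ concentration, alongside a cisplatin and an untreated control, in triplicate. RNA was isolated by one common protocol and profiled. DEGs were called with DESeq2 (q < 0.05, fold change > 1.5) and expressed as fold change versus untreated.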

Structure (SMILES): CC(=O)C(=NNc1ccccc1C#N)C(C)=O
- log2FC [1]: -1.14
- fold change (FC) [2]: 2.018
- fold change (FC) [3]: 2.467
